# Laboratory results: ChEMBL document CHEMBL1932986, “Synthesis and in vitro antimycobacterial activity of compounds derived from (R)- and (S)-2-amino-1-butanol - The crucial role of the configuration” (Eur J Med Chem, 2012)
# Calls of active or inactive are those of the source. The rule behind the calls is not given here.
# Key:
# Type in all cases: functional
# Micrococcus luteus [1] = assay: Antibacterial activity against Micrococcus luteus ATCC 9631 at 50 mg/ml after 24 hrs by agar diffusion test; settings: for zone of inhibition at 50000 µg/mL: ATCC 9631, 24 h, read-out: DIZ
# Method in brief: (§1)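 Agar diffusion: wells in agar filled with […] DMSO solution of compound at various concentrations; diameter of clear zone around application point measured. Bacteria grown 24 h at 37 °C on nutrient agar. Compounds first screened at 50 mg/ml; those active then tested at lower concentrations. Bracketed value = lowest concentration (mg/ml) giving zone >11 mm, reported only if activity retained at ≤1.25 mg/ml.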
# Bacillus mycoides = assay: Antibacterial activity against Bacillus mycoides DSMZ 274 at 50 mg/ml after 24 hrs by agar diffusion test; settings: for zone of inhibition at 50000 µg/mL: DSMZ 274, 24 h, read-out: DIZ; method in brief: as §1
# Penicillium chrysogenum = assay: Antifungal activity against Penicillium chrysogenum CECT 2802 at 50 mg/ml after 72 hrs by agar diffusion test; settings: for zone of inhibition at 50000 µg/mL: CECT 2802, 72 h, read-out: DIZ
# Method in brief: (§2)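 Agar diffusion: yeasts grown on yeast peptone dextrose agar and fungi on potato dextrose agar. Wells are filled with […] of compound solution in DMSO at various concentrations, and the clear-zone diameter is measured. Bracketed values give the lowest concentration (mg/ml) that produces a zone >11 mm. A first screen is run at 50 mg/ml.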
# Staphylococcus aureus = assay: Antibacterial activity against Staphylococcus aureus NRRL B 313 at 50 mg/ml after 24 hrs by agar diffusion test; settings: for zone of inhibition at 50000 µg/mL: NRRL B 313, 24 h, read-out: DIZ
# Method in brief: (§3)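 Agar diffusion: bacteria grown 24 h at 37 °C on nutrient agar. Wells in the agar are filled with […] of compound solution in DMSO at various concentrations. The diameter of the clear zone around the application point is measured. Bracketed values give the lowest concentration (mg/ml) that produces a zone >11 mm. A first screen is run at 50 mg/ml.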
# [2] = system: Mycobacterium tuberculosis; assay: Antimycobacterial activity against Mycobacterium tuberculosis H37Rv after 45 days
# Method in brief: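 Canetti proportion method. Compound in DMSO is added to Löwenstein–Jensen egg medium before coagulation (30 min, 85 °C), tested at three levels plus a lower one where needed. Tubes are inoculated with H37Rv at 10⁵ cells/ml and incubated 45 days at 37 °C. Colony counts versus drug-free control give percentage inhibition.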
# Bacillus cereus = assay: Antibacterial activity against Bacillus cereus ATCC 11778 at 50 mg/ml after 24 hrs by agar diffusion test; settings: for zone of inhibition at 50000 µg/mL: ATCC 11778, 24 h, read-out: DIZ; method in brief: as §1
# Bacillus = assay: Antibacterial activity against Bacillus idosus B 241 at 50 mg/ml after 24 hrs by agar diffusion test; settings: for zone of inhibition at 50000 µg/mL: B 241, 24 h, read-out: DIZ; method in brief: as §1
# Priestia megaterium = assay: Antibacterial activity against Bacillus megaterium NRRL 1353895 at 50 mg/ml after 24 hrs by agar diffusion test; settings: for zone of inhibition at 50000 µg/mL: NRRL 1353895, 24 h, read-out: DIZ; method in brief: as §1
# Saccharomyces cerevisiae = assay: Antifungal activity against Saccharomyces cerevisiae ATCC 9763 at 50 mg/ml after 72 hrs by agar diffusion test; settings: for zone of inhibition at 50000 µg/mL: ATCC 9763, 72 h, read-out: DIZ; method in brief: as §2
# Acinetobacter johnsonii = assay: Antibacterial activity against Acinetobacter johnsonii ATCC 17909 at 50 mg/ml after 24 hrs by agar diffusion test; settings: for zone of inhibition at 50000 µg/mL: ATCC 17909, 24 h, read-out: DIZ; method in brief: as §1
# Candida tropicalis = assay: Antifungal activity against Candida tropicalis ATCC 20336 at 50 mg/ml after 72 hrs by agar diffusion test; settings: for zone of inhibition at 50000 µg/mL: ATCC 20336, 72 h, read-out: DIZ; method in brief: as §2
# Bacillus subtilis = assay: Antibacterial activity against Bacillus subtilis ATCC 6633 at 50 mg/ml after 24 hrs by agar diffusion test; settings: for zone of inhibition at 50000 µg/mL: ATCC 6633, 24 h, read-out: DIZ; method in brief: as §1
# Micrococcus luteus [3] = assay: Antibacterial activity against Sarcina lutea ATCC 9341 at 50 mg/ml after 24 hrs by agar diffusion test; settings: for zone of inhibition at 50000 µg/mL: ATCC 9341, 24 h, read-out: DIZ; method in brief: as §3
# Escherichia coli = assay: Antibacterial activity against Escherichia coli ATCC 8739 at 50 mg/ml after 24 hrs by agar diffusion test; settings: for zone of inhibition at 50000 µg/mL: ATCC 8739, 24 h, read-out: DIZ; method in brief: as §1
Structure (SMILES),diameter of the inhibition zone (DIZ) (Micrococcus luteus [1]),diameter of the inhibition zone (DIZ) (Bacillus mycoides),diameter of the inhibition zone (DIZ) (Penicillium chrysogenum),diameter of the inhibition zone (DIZ) (Staphylococcus aureus),MIC [2] [µM],diameter of the inhibition zone (DIZ) (Bacillus cereus),diameter of the inhibition zone (DIZ) (Bacillus),diameter of the inhibition zone (DIZ) (Priestia megaterium),diameter of the inhibition zone (DIZ) (Saccharomyces cerevisiae),diameter of the inhibition zone (DIZ) (Acinetobacter johnsonii),diameter of the inhibition zone (DIZ) (Candida tropicalis),diameter of the inhibition zone (DIZ) (Bacillus subtilis),diameter of the inhibition zone (DIZ) (Micrococcus luteus [3]),diameter of the inhibition zone (DIZ) (Escherichia coli),zone of inhibition at 50000 µg/mL (Bacillus mycoides) [mm],zone of inhibition at 50000 µg/mL (Staphylococcus aureus) [mm],zone of inhibition at 50000 µg/mL (Bacillus cereus) [mm],zone of inhibition at 50000 µg/mL (Bacillus) [mm],zone of inhibition at 50000 µg/mL (Bacillus subtilis) [mm],zone of inhibition at 50000 µg/mL (Micrococcus luteus [1]) [mm],other results
CC[C@H](CO)NC(=O)c1cccc2ccccc12,inactive,inactive,inactive,inactive,> 20.6,inactive,inactive,inactive,inactive,inactive,inactive,inactive,inactive,inactive,,,,,,,
CC[C@H](CO)NC(=O)C(C)(C)C,inactive,,inactive,,28.9,,,inactive,inactive,inactive,inactive,,inactive,inactive,11,15,16,11,15,,
CC[C@H](CO)N(CC(=O)Nc1c(C)cccc1C)CC(=O)Nc1c(C)cccc1C,,,inactive,,> 12.2,,,inactive,inactive,inactive,inactive,inactive,inactive,inactive,12,15,11,10,,12,
CC[C@H](CO)/N=C1\C[C@H]2CC[C@]1(C)C2(C)C,inactive,,inactive,inactive,> 22.4,inactive,inactive,,inactive,inactive,inactive,inactive,inactive,inactive,11,,,,,,zone of inhibition at 50000 µg/mL (Priestia megaterium): 10 mm
CC[C@H](CO)N1C(=O)C=C(C)C1=O,,,,,27.3,,,,,,,,,,24,20,28,23,21,22,zone of inhibition at 50000 µg/mL (Penicillium chrysogenum): 25 mm; zone of inhibition at 50000 µg/mL (Priestia megaterium): 20 mm; zone of inhibition at 50000 µg/mL (Saccharomyces cerevisiae): 21 mm; zone of inhibition at 50000 µg/mL (Acinetobacter johnsonii): 21 mm; zone of inhibition at 50000 µg/mL (Candida tropicalis): 20 mm; zone of inhibition at 50000 µg/mL (Micrococcus luteus [3]): 21 mm; zone of inhibition at 50000 µg/mL (Escherichia coli): 32 mm
CC[C@H](CO)NCc1ccncc1,inactive,inactive,inactive,inactive,27.7,inactive,inactive,inactive,inactive,inactive,inactive,inactive,inactive,inactive,,,,,,,
CC[C@H](CO)NC(=O)c1ccncc1,inactive,inactive,inactive,inactive,> 25.7,inactive,inactive,inactive,inactive,inactive,inactive,inactive,inactive,inactive,,,,,,,
CC[C@H](CO)N(Cc1ccccc1)Cc1ccccc1,,inactive,inactive,,> 18.6,,,inactive,inactive,,,inactive,,inactive,,11,11,11,,12,zone of inhibition at 50000 µg/mL (Acinetobacter johnsonii): 11 mm; zone of inhibition at 50000 µg/mL (Candida tropicalis): 10 mm; zone of inhibition at 50000 µg/mL (Micrococcus luteus [3]): 12 mm
CC[C@H](CO)NC(=O)Nc1cccc2ccccc12,inactive,inactive,inactive,inactive,> 19.4,inactive,inactive,inactive,inactive,inactive,inactive,inactive,inactive,inactive,,,,,,,
CC[C@H](CO)NC(c1ccccc1)(c1ccccc1)c1ccccc1,inactive,inactive,inactive,inactive,> 15.1,inactive,inactive,inactive,inactive,inactive,inactive,,inactive,inactive,,,,,12,,
CC[C@H](CO)Nc1cccc(Br)n1,,,,,20.4,,,,,,,,,,13,14,19,17,13,18,zone of inhibition at 50000 µg/mL (Penicillium chrysogenum): 17 mm; zone of inhibition at 50000 µg/mL (Priestia megaterium): 15 mm; zone of inhibition at 50000 µg/mL (Saccharomyces cerevisiae): 10 mm; zone of inhibition at 50000 µg/mL (Acinetobacter johnsonii): 14 mm; zone of inhibition at 50000 µg/mL (Candida tropicalis): 25 mm; zone of inhibition at 50000 µg/mL (Micrococcus luteus [3]): 17 mm; zone of inhibition at 50000 µg/mL (Escherichia coli): 17 mm
CC[C@H](CO)NCc1ccc2ccccc2c1,,,,,> 21.8,,,,,,,,,,17,19,14,19,19,19,zone of inhibition at 50000 µg/mL (Penicillium chrysogenum): 35 mm; zone of inhibition at 50000 µg/mL (Priestia megaterium): 17 mm; zone of inhibition at 50000 µg/mL (Saccharomyces cerevisiae): 10 mm; zone of inhibition at 50000 µg/mL (Acinetobacter johnsonii): 17 mm; zone of inhibition at 50000 µg/mL (Candida tropicalis): 10 mm; zone of inhibition at 50000 µg/mL (Micrococcus luteus [3]): 17 mm; zone of inhibition at 50000 µg/mL (Escherichia coli): 22 mm
